EBI2 antag: EBI2 receptor antagonists, beta-arrestin recruitment, primary screen, cell-based, luminescence, 7a,25-OHC stimulation, uHTS; G-protein coupled receptor 183 (Homo sapiens), P32249; 7a,25-OHC stimulated; inhibition, % at 5 µM; 360,000 compounds, 0.81% hits; AID 651636, 2012; in the data active means inhibition above about 38%;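 further: enzyme fragment complementation signal reports receptor beta-arrestin coupling in cells; 0% = agonist plus DMSO wells and 100% = wells without agonist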
Target sequence (P32249 whole entry, looked up, the tested form may be a part): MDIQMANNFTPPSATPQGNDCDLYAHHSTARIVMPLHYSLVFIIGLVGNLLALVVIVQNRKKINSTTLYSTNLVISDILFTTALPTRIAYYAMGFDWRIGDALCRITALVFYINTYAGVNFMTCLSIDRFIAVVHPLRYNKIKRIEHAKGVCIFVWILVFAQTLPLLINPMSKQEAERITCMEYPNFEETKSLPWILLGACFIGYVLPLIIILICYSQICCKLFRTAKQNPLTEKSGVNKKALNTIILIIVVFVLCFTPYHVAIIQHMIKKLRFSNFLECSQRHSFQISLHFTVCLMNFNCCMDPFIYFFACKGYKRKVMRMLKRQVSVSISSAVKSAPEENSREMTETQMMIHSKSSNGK
APJ agonist: agonists of human apelin receptor APJ, primary screen, CHO-K1 cells, PathHunter beta-arrestin, luminescence; P35414; 0% DMSO wells, 100% apelin; activation, % at 20 µM; 330,000 compounds, 0.11% hits;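 active means activation more than six SD over the plate average, tested at 20 µM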;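 further: 0% = DMSO alone and 100% = apelin-13 at 10 nM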
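Incubation: overnight seeding, 90 min compound at 25 °C, 1 h detection; test system: PathHunter CHO-K1 APJ (AGTRL-1) beta-arrestin reporter cells; amount: 1000 cells/well; doses: one dose, 20 µM compound, 1% DMSO; measured by: beta-gal luminescence; measure: agonist-driven arrestin binding to APJ; benchmarks: negative DMSO alone, positive Apelin-13 at 10 nM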
APJ antagonist: antagonists of human apelin receptor APJ, primary screen, CHO-K1 cells, beta-arrestin complementation, luminescence; inhibition, % at 20 µM; 330,000 compounds, 0.32% hits; P35414; AID 2521, 2010;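 active means inhibition above about 40% at 20 µM, limit read from the data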;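 further: cells challenged with 10 nM apelin-13 agonist together with compound; plate controls were apelin-13 plus DMSO wells for no effect and DMSO wells lacking apelin-13 for full effect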
CXCR6 inh: CXCR6 receptor inhibitors, primary screen, cell-based, beta-arrestin, luminescence, CHO-K1 PathHunter, 1536-well | 360,000 compounds, 0.36% hits | AID 602244, 2012 | C-X-C chemokine receptor type 6 (Homo sapiens), O00574 | inhibition, % at 20 µM; in the data active means inhibition above about 34%, passing the limit was not always enough;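 further: antagonist mode with CXCL16 agonist at 10 nM final; 0% = 10 nM CXCL16 with DMSO and 100% = unstimulated wells without agonist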
CCR6 antag: CCR6 receptor antagonists, primary screen, cell-based, CHO-K1, luminescence, beta-arrestin, uHTS; inhibition, % at 20 µM; C-C chemokine receptor type 6 (Homo sapiens), P51684; AID 493098, 2011; 340,000 compounds, 0.49% hits; CHO-K1 CCR6 PathHunter beta-arrestin, CCL20-stimulated;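 active means compounds whose inhibition of the agonist-driven luminescence signal at 20 µM reaches about 50%, limit read from the data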;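 further: cells stimulated with CCL20 at 14 nM final; plate controls were DMSO with CCL20 for no effect and DMSO without agonist for full effect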
EBI2 antag conf: EBI2 antagonist hit retest, beta-arrestin, confirmation, cell-based, single concentration, luminescence, 7a,25-OHC stimulation; shares compounds with EBI2 antag; 7a,25-OHC antagonism; inhibition, % at 5 µM; 2,400 compounds, 29% hits;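 active means inhibition of at least 50%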
EBI2 agonist: EBI2 agonist activity of antagonist hits, confirmation, counter-screen for EBI2 antagonist project, cell-based, single concentration, agonist mode, luminescence | shares compounds with EBI2 antag | EBI2-expressing cells, 60 min; 0% vehicle, 100% 7α,25-dihydroxycholesterol control | activation, % at 5 µM | 2,400 tested, under 10 active | AID 652000, 2013;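 active means activation of at least 50%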
bGal counter: E. coli beta-galactosidase enzyme inhibition, confirmation, counter-screen for EBI2 antagonist project, biochemical, luminescence, single concentration; shares compounds with EBI2 antag; purified beta-galactosidase, luminescent Galacton Star, 15 min; inhibition, % at 5 µM; 2,400 compounds, 1% hits;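 active means replicate-average signal at least 3 plate SD below neutral wells, shown as high inhibition, flagging enzyme-inhibiting false positives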;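 further: 0% = DMSO wells with enzyme and 100% = wells lacking enzyme; higher means stronger loss of beta-gal luminescence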
The depositor's hits bear a star; / = no result shown. Only some compounds are listed: those with a hit (about 1.5% of all), similar ones and a draw of the others.

SMILES	EBI2 antag	APJ agonist	APJ antagonist	CXCR6 inh	CCR6 antag	EBI2 antag conf	EBI2 agonist	bGal counter
O=C(NCc1ccccc1)c1cc(C2CCCN(S(=O)(=O)c3ccccc3)C2)on1 (stereo not given)	-5.2	/	/	3.9	/	/	/	/
CCOC(=O)c1ccc(N=c2sc(C(=O)OC)cc(=O)n2-c2ccc(C(=O)OCC)cc2)cc1	79.2*	-0.7	7.3	11.4	23.5	73.5*	0.5	7.2
CC(=O)Nc1cccc(-c2ccnc3c2CC(C(=O)NCCC(F)(F)F)O3)c1 (stereo not given)	-4.8	/	/	-2.3	/	/	/	/
O=C(c1ccc(F)cc1)N1CCN(c2ccc([N+](=O)[O-])cc2-n2cccc2)CC1	55.1*	-2.4	7.3	10.6	22.7	25.5	0.2	5.3
CCc1nc2ccc(C(=O)N(C)CCCN(C)C)cn2c1N(C=O)CCC(C)C	-4.5	/	/	-5.0	/	/	/	/
C[C@H]1CN([C@@H](C)CO)C(=O)CCCn2nncc2CO[C@@H]1CN(C)S(=O)(=O)c1cccc(F)c1	3.4	/	/	4.3	/	/	/	/
C[C@@H]1CCCCO[C@@H](CN(C)C(=O)CCCN(C)C)[C@@H](C)CN([C@H](C)CO)C(=O)c2cc(N(C)C)ccc2O1	-7.1	/	/	4.8	/	/	/	/
CCc1nc2c(OCc3ccc(Cl)cc3Cl)cccn2c1N(C)C(C)=O	23.5	/	/	6.9	/	/	/	/
O=C(Nc1ccc(S(=O)(=O)N2CCCCC2)cc1)C1CC(=O)N(c2ccc(Cl)cc2)C1 (stereo not given)	88.9*	-0.5	-7.3	-0.3	-2.4	56.4*	3.1	0.9
O=C(/C=C/c1ccccc1)Nc1ccc(N2CCCCC2)cc1	25.1	/	-10.1	0.4	23.5	/	/	/
Cc1ccc(Cl)cc1N1CCN(C(=O)c2cc3c(=O)[nH]c4ccccc4c3n2C)CC1	72.9*	5.9	-1.9	-7.1	10.2	63.2*	-0.2	-13.8
CC(NC(=O)CN(c1cccc(C(F)(F)F)c1)S(=O)(=O)c1ccc(Cl)c([N+](=O)[O-])c1)c1ccccc1 (stereo not given)	48.3*	-0.3	-24.0	-7.0	-24.7	39.7	-0.8	-10.7
CSCCC(c1nnnn1-c1c(C)cccc1C)N1CCN(C/C=C/c2ccccc2)CC1 (stereo not given)	52.7*	/	/	11.2	/	8.3	-1.0	-12.7
CC(=O)N1CCOc2ccc(S(=O)(=O)N3CCC(C(=O)NCc4ccccc4)CC3)cc21	64.6*	-2.2	2.9	1.3	-6.4	49.9	0.2	-14.0
CCCCn1nc(C(=O)NC2CCCCC2)c2ccccc2c1=O	3.3	/	/	5.6	/	/	/	/
CCOC(=O)N1CCN(C(=S)NC(=O)/C=C/c2ccc(C)cc2)CC1	83.3*	-7.4	10.2	-0.7	11.7	48.4	0.1	7.4
O=C1c2cnc3nc(SCc4cccc(Cl)c4)nn3c2CC2c3ccccc3CCN12 (stereo not given)	41.7*	-7.4	22.1	15.7	23.3	24.1	-4.3	-6.8
COc1ccc(N2CC(C(=O)Nc3ccc(S(=O)(=O)N4CCCC4)cc3)CC2=O)cc1 (stereo not given)	50.1*	-0.1	8.7	0.0	6.0	16.6	-0.3	-11.5
CSc1ccc(CCNC(=O)c2ccc(CS(=O)Cc3ccc(Cl)cc3)o2)cc1 (stereo not given)	53.8*	5.0	4.7	-16.4	17.3	7.4	-0.3	-11.9

Source: PubChem BioAssay (Sanford-Burnham Center for Chemical Genomics)
